Source: ChEMBL document CHEMBL3808362, “Affinity-Guided Design of Caveolin-1 Ligands for Deoligomerization” (J Med Chem, 2016)
Active and inactive are the calls of the source. No cut-off for these calls is given here. Peptide text beside a SMILES is read from it.

Key:
Caveolin-1 = target: T1, Caveolin-1 (Homo sapiens, UniProt Q03135); assay: Binding affinity to human CAV (1 to 104 residues) expressed in Escherichia coli BL21-DE3 by isothermal titration calorimetric analysis
T1 sequence (Q03135 whole entry): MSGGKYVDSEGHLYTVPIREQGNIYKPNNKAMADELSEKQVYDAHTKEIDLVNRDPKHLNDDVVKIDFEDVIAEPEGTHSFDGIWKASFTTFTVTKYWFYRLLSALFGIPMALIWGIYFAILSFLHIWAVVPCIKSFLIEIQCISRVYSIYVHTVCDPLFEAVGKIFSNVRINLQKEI

Homo sapiens = organism: Homo sapiens; assay: Binding affinity to rhodamine-labeled casein (unknown origin) by SPOT screening assay
Procedure, shortened: (§1)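 Peptides synthesized on cellulose SPOT arrays with a double β-Ala linker, screened in duplicate sheets against rhodamine-labeled protein. Sheets were washed and blocked, and SPOT fluorescence was quantified as relative apparent binding. Signal from blank linker-only SPOTs was subtracted on each sheet.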

[1] = target: T2, Caveolin-1 (Homo sapiens) (UniProt Q03135); assay: Inhibition of oligomerization of human soluble full length variant CAV at 10 uM by dynamic light scattering analysis in presence of TCEP
T2 sequence (whole entry): T1 sequence (Q03135 whole entry)
Procedure, shortened: (§2)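 Soluble full-length CAV variant (CAV(FLV)) forms oligomers spontaneously. These were incubated with peptide, and particle size was measured by dynamic light scattering as average diameter and polydispersity. For line 7, incubation was under reducing conditions to disrupt the peptide's disulfide dimerization.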

[2] = target: T2, Caveolin-1 (Homo sapiens); assay: Inhibition of oligomerization of human soluble full length variant CAV by dynamic light scattering analysis
Procedure, shortened: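 CAV(FLV) oligomers were incubated with varied peptide concentrations. Dose dependence was followed by dynamic light scattering as the diameter of separate oligomeric peaks.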

[3] = target: T2, Caveolin-1 (Homo sapiens); assay: Binding affinity to rhodamine-labeled human CAV (1 to 104 residues) expressed in Escherichia coli BL21-DE3 by SPOT screening assay; procedure, shortened: as §1
Gallus gallus = organism: Gallus gallus; assay: Binding affinity to rhodamine-labeled hen egg white lysozyme by SPOT screening assay; procedure, shortened: as §1
[4] = target: T2, Caveolin-1 (Homo sapiens); assay: Inhibition of oligomerization of human soluble full length variant CAV at 10 uM by dynamic light scattering analysis; procedure, shortened: as §2
Albumin = Albumin (Bos taurus, UniProt P02769); assay: Binding affinity to rhodamine-labeled bovine serum albumin by SPOT screening assay; assay type: ADME; conditions: cattle, isolated protein; procedure, shortened: as §1
Sequence of Albumin (P02769 whole entry): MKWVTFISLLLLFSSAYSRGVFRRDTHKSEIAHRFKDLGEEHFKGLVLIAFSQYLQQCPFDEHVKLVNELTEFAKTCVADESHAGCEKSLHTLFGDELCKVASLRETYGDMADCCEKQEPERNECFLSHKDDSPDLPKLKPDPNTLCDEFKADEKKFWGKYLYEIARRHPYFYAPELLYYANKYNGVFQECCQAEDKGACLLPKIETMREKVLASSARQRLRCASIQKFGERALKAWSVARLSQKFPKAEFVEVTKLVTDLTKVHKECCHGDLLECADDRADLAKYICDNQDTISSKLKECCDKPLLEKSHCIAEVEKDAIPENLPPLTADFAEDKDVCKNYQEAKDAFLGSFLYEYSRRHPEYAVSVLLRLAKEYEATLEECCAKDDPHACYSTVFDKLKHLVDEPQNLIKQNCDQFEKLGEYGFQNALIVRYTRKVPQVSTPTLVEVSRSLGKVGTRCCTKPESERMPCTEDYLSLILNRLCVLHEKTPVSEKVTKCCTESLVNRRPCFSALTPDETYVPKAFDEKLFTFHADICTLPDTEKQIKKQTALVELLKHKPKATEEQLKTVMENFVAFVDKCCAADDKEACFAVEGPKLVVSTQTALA

CC[C@H](C)[C@H](NC(=O)[C@H](CC(C)C)NC(=O)[C@H](CO)NC(=O)[C@H](Cc1cnc[nH]1)NC(=O)[C@@H](NC(=O)[C@H](CC(C)C)NC(=O)[C@H](CO)NC(=O)[C@@H](NC(=O)[C@@H](N)Cc1ccc(O)cc1)[C@@H](C)O)[C@@H](C)CC)C(=O)N[C@@H](CCC(=O)O)C(=O)N[C@@H](CCC(=O)O)C(=O)N[C@@H](CO)C(=O)N[C@@H](CCC(N)=O)C(=O)N[C@@H](CC(N)=O)C(=O)N[C@@H](CCC(N)=O)C(=O)N[C@@H](CCC(N)=O)C(=O)N[C@@H](CCC(=O)O)C(=O)N[C@@H](CCCCN)C(=O)N[C@@H](CCC(N)=O)C(=O)N[C@@H](CCC(=O)O)C(=O)N[C@@H](CCCCN)C(=O)N[C@@H](CCC(=O)O)C(=O)N[C@@H](CC(C)C)C(=O)N[C@@H](CCSC)C(=O)N[C@@H](CCC(=O)O)C(=O)N[C@@H](CC(C)C)C(=O)N[C@@H](CCC(=O)O)C(=O)N[C@@H](CCCNC(=N)N)C(=O)N[C@@H](Cc1c[nH]c2ccccc12)C(=O)NCC(=O)N[C@@H](CO)C(=O)N[C@@H](CCSC)C(=O)N[C@@H](CC(C)C)C(=O)N[C@@H](CCCCN)C(=O)N[C@@H](CS)C(=O)N[C@@H](Cc1ccccc1)C(=O)O (H-YTSLIHSLIEESQNQQEKQEKELMELERWGSMLKCF-OH)
Kd (Caveolin-1): ≤ 155 nM

CSCC[C@H](NC(=O)[C@H](Cc1c[nH]c2ccccc12)NC(=O)[C@H](CO)NC(=O)[C@@H](N)CS)C(=O)N[C@@H](CCCNC(=N)N)C(=O)N[C@@H](CC(C)C)C(=O)N[C@@H](CCCCN)C(=O)O (H-CSWMRLK-OH)
Activity (Homo sapiens): inactive
inhibition [1]: inactive
inhibition [2]: Dose-dependent effect
Activity [3]: Active
Activity (Gallus gallus): inactive
inhibition [4]: Active
Activity (Albumin): Not Active

CSCC[C@H](NC(=O)[C@H](CO)NC(=O)CNC(=O)[C@H](Cc1c[nH]c2ccccc12)NC(=O)[C@H](CCCNC(=N)N)NC(=O)[C@H](CCC(=O)O)NC(=O)[C@H](CC(C)C)NC(=O)[C@H](CCC(=O)O)NC(=O)[C@H](CCSC)NC(=O)[C@H](CC(C)C)NC(=O)[C@@H](N)CCC(=O)O)C(=O)N[C@@H](CC(C)C)C(=O)N[C@@H](CCCCN)C(=O)N[C@@H](CS)C(=O)N[C@@H](Cc1ccccc1)C(=O)O (H-ELMELERWGSMLKCF-OH)
Activity [3]: Active

CSCC[C@H](NC(=O)[C@H](CO)NC(=O)CNC(=O)[C@H](Cc1c[nH]c2ccccc12)NC(=O)[C@@H](N)CCCNC(=N)N)C(=O)N[C@@H](CC(C)C)C(=O)N[C@@H](CCCCN)C(=O)N[C@@H](CS)C(=O)N[C@@H](Cc1ccccc1)C(=O)O (H-RWGSMLKCF-OH)
Activity [3]: Active
